# Source: ChEMBL document CHEMBL1152868, “Activation of aldehyde dehydrogenase-2 reduces ischemic damage to the heart” (Science, 2008)
# The source made the active and inactive calls. No cut-off for these calls is given here.
# What was measured:
# [1] = tested on: Rattus norvegicus; assay: Cardiac protection in Wistar rat assessed as decrease in infarct size at 5 ug/min/kg for 13 hrs prolonged treatment terminated 3 hrs before ischemia; assay type: functional; parameters: scale not given: the % may be the effect or the level left
# [2] = target: T1, Aldehyde dehydrogenase, mitochondrial (Rattus norvegicus) (UniProt P11884); assay: Induction of ALDH2 activity in langendorff perfused ischemic Wistar rat heart homogenate assessed as NADH level in per mg of protein at 1 uM after 10 mins by spectrophotometry; assay type: tissue-based
# T1 sequence (whole entry): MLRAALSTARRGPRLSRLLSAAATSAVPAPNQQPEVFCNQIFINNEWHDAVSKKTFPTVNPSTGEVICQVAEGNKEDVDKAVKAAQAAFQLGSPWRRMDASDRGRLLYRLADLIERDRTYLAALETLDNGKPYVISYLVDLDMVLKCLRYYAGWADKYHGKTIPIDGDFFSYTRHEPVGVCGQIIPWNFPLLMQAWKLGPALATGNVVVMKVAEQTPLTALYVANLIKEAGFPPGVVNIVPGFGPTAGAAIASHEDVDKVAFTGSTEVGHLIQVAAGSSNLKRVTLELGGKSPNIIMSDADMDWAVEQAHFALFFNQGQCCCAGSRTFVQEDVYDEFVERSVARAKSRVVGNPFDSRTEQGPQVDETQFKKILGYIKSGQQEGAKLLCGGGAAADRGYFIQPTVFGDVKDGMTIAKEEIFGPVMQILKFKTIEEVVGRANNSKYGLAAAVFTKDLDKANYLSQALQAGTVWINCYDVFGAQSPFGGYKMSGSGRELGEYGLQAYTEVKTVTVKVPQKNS
# Summary of the method: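 Rat hearts on a Langendorff apparatus perfused with oxygenated Krebs-Henseleit buffer containing 1μM εPKC agonist peptide for 10 min, then subjected to ischemia; ALDH activity measured in heart homogenates.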
# [3] = tested on: Heart; assay: Cardiac protection in Langendorff perfused ischemic Wistar rat heart assessed as reduction of infarct size at 1 uM for 10 mins by TTC staining; assay type: functional; parameters: scale not given: the % may be the effect or the level left
# [4] = tested on: BL21; assay: Activation of human recombinant ALDH2*2 E487K mutant expressed Escherichia coli BL21 cells at 10 uM relative to control
# [5] = target: T2, Aldehyde dehydrogenase, mitochondrial (Homo sapiens) (UniProt P05091); assay: Activation of wild type human recombinant ALDH2*1 expressed Escherichia coli BL21 cells at 10 uM relative to control
# T2 sequence (whole entry): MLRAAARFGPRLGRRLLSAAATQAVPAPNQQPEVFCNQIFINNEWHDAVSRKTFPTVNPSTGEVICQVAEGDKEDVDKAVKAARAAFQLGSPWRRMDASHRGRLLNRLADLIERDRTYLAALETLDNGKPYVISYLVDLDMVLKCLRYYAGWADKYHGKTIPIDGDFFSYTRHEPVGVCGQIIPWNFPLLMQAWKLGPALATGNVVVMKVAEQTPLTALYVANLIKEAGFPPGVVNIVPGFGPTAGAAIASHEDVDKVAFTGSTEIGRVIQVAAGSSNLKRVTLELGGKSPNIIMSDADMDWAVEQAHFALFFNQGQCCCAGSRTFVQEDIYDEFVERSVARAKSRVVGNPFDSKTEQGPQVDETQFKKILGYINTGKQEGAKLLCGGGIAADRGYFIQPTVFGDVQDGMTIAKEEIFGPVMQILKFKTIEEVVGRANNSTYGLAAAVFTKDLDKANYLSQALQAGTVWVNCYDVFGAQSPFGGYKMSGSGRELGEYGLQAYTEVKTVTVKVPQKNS
# [6] = tested on: Rattus norvegicus; assay: Reduction of cardiac damage in acute myocardial infarction Wistar rat model assessed as decrease in myocardial infarction at 8.5 mg/kg treated 5 mins before ischemia by TTC staining; assay type: functional, Myocardium; parameters: scale not given: the % may be the effect or the level left
# Summary of the method: (§1)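 In vivo: 8.5 mg/kg injected into left ventricle five minutes before ischemia; 35 min ischemia then 60 min reperfusion; infarct size of left ventricular free wall expressed as percent, n=7.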
# [7] = tested on: Rattus norvegicus; assay: Toxicity in Wistar rat assessed as histopathology at 6 mg/kg/day for 1 week; assay type: organism-based; details: in vivo, 168 h
# [8] = target: T2, Aldehyde dehydrogenase, mitochondrial (Homo sapiens); assay: Activation of human ALDH2 assessed as phosphorylated enzyme at 20 uM in presence of rat PKCepsilon by spectrophotometry
# [9] = tested on: Rattus norvegicus; assay: Induction of cell-stress in Wistar rat heart assessed as JNK activation at 8.5 mg/kg after 5 mind by Western blot analysis; assay type: functional, organism-based; parameters: dose 8.5 mg/kg
# [10] = tested on: Heart; assay: Ex vivo cardiac protection in Langendorff perfused Wistar rat heart assessed decrease in myocardial infarct size at 20 uM treated […] ischemia followed by 60 mins reperfusion by TTC staining; assay type: functional; parameters: scale not given: the % may be the effect or the level left
# Summary of the method: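 Langendorff-perfused rat hearts pretreated 10 min with 20 μM drug or vehicle, then 35 min ischemia and 60 min reperfusion. Infarct size assessed by TTC staining of cross-sectional slices; n=7 hearts per group.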
# [11] = Effect on alcohol dehydrogenase 1 activity at 100 uM
# [12] = target: T2, Aldehyde dehydrogenase, mitochondrial (Homo sapiens); assay: Activation of human ALDH2 assessed as phosphorylated enzyme at 20 uM in absence of rat PKCepsilon by spectrophotometry
# [13] = target: T3, Aldehyde dehydrogenase 1A1 (Homo sapiens) (UniProt P00352); assay: Effect on human recombinant his-tagged cytosolic ALDH1A1 activity expressed in Escherichia coli BL21 cells at 100 uM
# T3 sequence (whole entry): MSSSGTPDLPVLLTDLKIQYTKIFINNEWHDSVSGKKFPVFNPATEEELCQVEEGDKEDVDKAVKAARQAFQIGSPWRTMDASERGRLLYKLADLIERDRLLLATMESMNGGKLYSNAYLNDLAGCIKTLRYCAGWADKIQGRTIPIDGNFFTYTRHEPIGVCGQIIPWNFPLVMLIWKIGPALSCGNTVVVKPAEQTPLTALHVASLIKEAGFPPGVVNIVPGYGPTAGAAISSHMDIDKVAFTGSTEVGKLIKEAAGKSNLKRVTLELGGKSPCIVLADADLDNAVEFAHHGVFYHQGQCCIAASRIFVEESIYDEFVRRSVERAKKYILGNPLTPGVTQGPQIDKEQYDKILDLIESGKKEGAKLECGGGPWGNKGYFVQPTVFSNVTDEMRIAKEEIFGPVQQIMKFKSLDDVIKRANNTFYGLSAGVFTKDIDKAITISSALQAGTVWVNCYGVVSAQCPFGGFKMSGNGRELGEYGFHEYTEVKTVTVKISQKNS
# [14] = tested on: BL21; assay: Increase in human recombinant ALDH2*1/*2 E487K mutant heterotetramer activity expressed in Escherichia coli BL21 cells using wild type and mutant allele
# Summary of the method: (§2)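 Recombinant human ALDH2 proteins (wild type, heterozygous and homozygous mutant forms), 20μg each, assayed for enzymatic activity with 100 μM activator present; activity expressed as percent of untreated control; n=3.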
# [15] = tested on: Heart; assay: Ex vivo cardiac protection in Langendorff perfused Wistar rat heart assessed decrease of CPK release at 20 uM treated 35 mins before ischemia followed by 60 mins reperfusion; assay type: functional; parameters: scale not given: the % may be the effect or the level left
# [16] = tested on: Rattus norvegicus; assay: Reduction of cardiac damage in acute myocardial infarction Wistar rat model assessed as decrease in infarct size at 8.5 mg/kg treated before left anterior descending coronary artery ligation measured after 35 mins of ischemia followed by 60 mins reperfusion by TTC staining; assay type: functional, Myocardium; parameters: scale not given: the % may be the effect or the level left; summary of the method: as §1
# [17] = tested on: Rattus norvegicus; assay: Toxicity in Wistar rat assessed as blood parameters at 6 mg/kg/day for 1 week; assay type: organism-based; details: in vivo, 168 h
# [18] = tested on: BL21; assay: Increase in human recombinant ALDH2*2 E487K mutant activity expressed in Escherichia coli BL21 cells; summary of the method: as §2
# [19] = target: T4, Aldehyde dehydrogenase X, mitochondrial (Homo sapiens) (UniProt P30837); assay: Effect on human recombinant his-tagged mitochondrial ALDH5 activity expressed in Escherichia coli BL21 cells at 100 uM
# T4 sequence (whole entry): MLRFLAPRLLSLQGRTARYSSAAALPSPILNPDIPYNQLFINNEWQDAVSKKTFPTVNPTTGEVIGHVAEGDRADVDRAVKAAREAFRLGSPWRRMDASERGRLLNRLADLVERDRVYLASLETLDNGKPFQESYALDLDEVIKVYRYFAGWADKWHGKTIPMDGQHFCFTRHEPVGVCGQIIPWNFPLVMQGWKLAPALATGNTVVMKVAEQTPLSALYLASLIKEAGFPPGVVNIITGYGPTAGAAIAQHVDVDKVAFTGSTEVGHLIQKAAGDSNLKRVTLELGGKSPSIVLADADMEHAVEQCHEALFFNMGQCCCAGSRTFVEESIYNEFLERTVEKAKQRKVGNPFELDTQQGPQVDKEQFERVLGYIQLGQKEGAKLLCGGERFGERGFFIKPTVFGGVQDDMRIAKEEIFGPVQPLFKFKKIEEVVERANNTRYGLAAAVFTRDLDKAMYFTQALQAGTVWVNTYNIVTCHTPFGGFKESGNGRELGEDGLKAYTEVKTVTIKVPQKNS
# [20] = target: T2, Aldehyde dehydrogenase, mitochondrial (Homo sapiens); assay: Increase in wild type human recombinant ALDH2*1/*1 homotetramer activity expressed in Escherichia coli BL21 cells using wild type allele relative to basal activity; summary of the method: as §2
# [21] = tested on: Rattus norvegicus; assay: Induction of cell-stress in Wistar rat heart assessed as JNK activation at 8.5 mg/kg after ischemia followed by reperfusion by occluding left anterior descending coronary artery ligation for 35 mins by Western blot analysis; assay type: functional, organism-based; parameters: dose 8.5 mg/kg
# Summary of the method: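 In vivo rat model: 8.5 mg/kg given into the left ventricle five minutes before 35 min ischemia, followed by 60 min reperfusion.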
compound,measurement,setting,value
O=[N+]([O-])OCC(CO[N+](=O)[O-])O[N+](=O)[O-] [NITROGLYCERIN],Activity,[1],33%
H-HDAPIGYD-OH,Activity,[2],3.2 µmol/min
same,Activity,[3],23%
O=C(NCc1ccc2c(c1)OCO2)c1c(F)cccc1F,Activity,[4],330%
same,Activity,[5],41%
O=C(NCc1ccc2c(c1)OCO2)c1c(Cl)cccc1Cl,Activity,[6],60%
same,Activity,[7],Non-toxic
same,Activity,[8],100%
same,Activity,[4],900%
same,Activity,[9],inactive
same,Activity,[10],26%
same,Activity,[11],inactive
same,Activity,[5],65%
same,Activity,[12],90%
same,Activity,[13],inactive
same,fold change (FC),[14],2.2
same,Activity,[15],24%
same,Activity,[16],43%
same,Activity,[17],Non-toxic
same,fold change (FC),[18],11
same,Activity,[19],inactive
same,fold change (FC),[20],2.1
same,Activity,[21],inactive
O=C(NCc1ccc2c(c1)OCO2)c1ccccc1Br,Activity,[4],550%
same,Activity,[5],56%
